Measured values as given in PMC10374283 (Journal of medicinal chemistry, 2023).
Entries after “also recorded” stand apart in the source; their conditions may differ.

How the values were obtained:
[1] = target: T1, SARS-CoV-2 Nsp14 (Severe acute respiratory syndrome coronavirus 2, UniProt P0DTD1); format: biochemical; conditions: preincubated at 10-fold IC50 for 1 h, diluted 100-fold
[2] = target: Nsp14 (Severe acute respiratory syndrome coronavirus 2, UniProt P0DTD1); test: Assessment of covalent binding to Nsp14 by LC-MS; parameters: species or system SARS-CoV-2
How it was run: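 SARS-CoV-2 Nsp14 was E. coli-expressed with a His6-SUMO tag and purified after SUMO removal. Protein was incubated with a 20-fold molar excess of test compound for 2 h at room temperature (20 °C), then diluted in 0.1% formic acid. Separation used HPLC with a 5–95% acetonitrile/water gradient, followed by ESI time-of-flight mass spectrometry.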

[3] = Colloidal aggregation by dynamic light scattering; format: physicochemical; conditions: for colloid-like particle formation by DLS: 50 mM KPi pH 7.0, 1% DMSO; for CAC relative to Nsp14 IC50: DLS CAC divided by Nsp14 IC50
[4] = system: malate dehydrogenase (MDH); test: Aggregation counter-screen, malate dehydrogenase inhibition; format: biochemical; conditions: for inhibition of MDH: absence of detergent; for inhibition of MDH with detergent: with 0.01% Triton X-100
[5] = target: AmpC β-lactamase (AmpC) (Escherichia coli, UniProt P00811); format: biochemical; conditions: for inhibition of AmpC: absence of detergent; for inhibition of AmpC with detergent: with 0.01% Triton X-100
Sequence of AmpC β-lactamase (AmpC) (P00811 20-377): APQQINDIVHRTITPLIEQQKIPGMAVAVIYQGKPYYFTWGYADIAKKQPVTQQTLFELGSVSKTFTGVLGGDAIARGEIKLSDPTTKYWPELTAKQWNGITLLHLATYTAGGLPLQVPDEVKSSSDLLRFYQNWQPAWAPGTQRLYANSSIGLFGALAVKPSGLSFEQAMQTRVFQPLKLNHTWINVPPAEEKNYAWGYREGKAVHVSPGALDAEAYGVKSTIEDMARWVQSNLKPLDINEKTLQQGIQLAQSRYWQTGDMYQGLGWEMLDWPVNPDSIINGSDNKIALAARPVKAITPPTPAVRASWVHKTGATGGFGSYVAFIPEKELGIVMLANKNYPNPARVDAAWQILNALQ

[6] = system: panel of 30 human SAM-dependent MTases; test: Selectivity panel of 30 human SAM-dependent protein and RNA MTases; format: biochemical; conditions: compounds at 10 μM, 30 human MTases
[7] = system: SARS-CoV-2; test: Antiviral activity versus cell toxicity; format: cell-based
[8] = system: MDH or AmpC; test: Aggregation counter-screen, enzyme not specified per compound; format: biochemical; conditions: for inhibition of MDH or AmpC: absence of detergent; for inhibition of MDH or AmpC with detergent: with 0.01% of detergent
[9] = target: T1, SARS-CoV-2 Nsp14; test: biochemical; format: biochemical
[10] = target: T1, SARS-CoV-2 Nsp14; test: Mechanism of action: IC50 at varying SAM and RNA concentrations; format: biochemical; conditions: varying SAM or RNA concentration

## N#Cc1ccc(NC(=O)c2cc(C=O)n3c2CCCC3)c2cc(O)ccc12 [‘1911, N-(4-Cyano-7-hydroxynaphthalen-1-yl)-3-formyl-5,6,7,8-tetra-hydroindolizine-1-carboxamide]
[1]
  reversibility of Nsp14 inhibition by jump/rapid dilution: little residual inhibition when diluted below its IC50
[2]
  covalent adduct formation with Nsp14 by mass spectrometry: did not increase the molecular mass of Nsp14
[3]
  colloid-like particle formation by DLS: did form colloid-like particles by DLS at a relevant concentration
[4]
  inhibition of MDH: did inhibit AmpC and MDH in the absence of Triton
  inhibition of MDH with detergent: this inhibition disappeared
[5]
  inhibition of AmpC: did inhibit AmpC and MDH in the absence of Triton
  inhibition of AmpC with detergent: this inhibition disappeared
[6]
  inhibition of panel enzymes (>50% criterion): inhibiting only two histone MTases; also recorded: only hit two very closely related MTases
[7]
  antiviral activity versus cell toxicity: for none of them could we distinguish anti-viral activity from cell toxicity

## Cc1c(C(=O)/C=C/c2cc(Br)c(O)cc2F)c(C#N)c2n1CCC2 [‘6953, (E)-6-(3-(5-Bromo-2-fluoro-4-hydroxyphenyl)acryloyl)-5-methyl-2,3-dihydro-1H-pyrrolizine-7-carbonitrile]
[3]
  colloid-like particle formation by DLS: did form colloid-like particles by DLS
[8]
  inhibition of MDH or AmpC: inhibited MDH or AmpC at relevant concentrations
  inhibition of MDH or AmpC with detergent: inhibition was largely eliminated

## O=C(COC(=O)c1cc(-c2ccoc2)n[nH]1)Nc1ccc(Br)cc1 [‘1988, 2-((4-Bromophenyl)amino)-2-oxoethyl 3-(Furan-3-yl)-1H-pyra-zole-5-carboxylate]
[9]
  IC50: 6 µM
[1]
  reversibility of Nsp14 inhibition by jump/rapid dilution: noncovalent inhibitor
[10]
  pattern of inhibition versus SAM and RNA: SAM- and RNA-competitive pattern of inhibition
[3]
  colloid-like particle formation by DLS: formed colloid-like particles by DLS
  CAC relative to Nsp14 IC50: 10 fold
[4]
  inhibition of MDH: inhibition of MDH was in a relevant range
  inhibition of MDH with detergent: inhibition of both enzymes disappeared
[5]
  inhibition of AmpC with detergent: inhibition of both enzymes disappeared
[6]
  inhibition of panel enzymes (>50% criterion): inhibiting nine enzymes more than 50%
[7]
  antiviral activity versus cell toxicity: for none of them could we distinguish anti-viral activity from cell toxicity

## O=C(NC1CSC1)c1ncnn2cccc12 [‘5763, N-(Thietan-3-yl)pyrrolo[2,1-f][1,2,4]triazine-4-carboxamide]
[3]
  colloid-like particle formation by DLS: CACs at relevant concentrations

## Cn1c(C(=O)NCc2ccc(O)c([N+](=O)[O-])c2)c(Br)c2ccccc21 [‘6947, 3-Bromo-N-(4-hydroxy-3-nitrobenzyl)-1-methyl-1H-indole-2-carboxamide]
[3]
  colloid-like particle formation by DLS: did form colloid-like particles by DLS
[8]
  inhibition of MDH or AmpC: inhibited MDH or AmpC at relevant concentrations
  inhibition of MDH or AmpC with detergent: inhibition was largely eliminated

## Cn1c(=O)[nH]c2ncc(-c3cccc(C(=O)Nc4cccc(C#N)c4)c3)cc21 [‘9213, N-(3-Cyanophenyl)-3-(1-methyl-2-oxo-2,3-dihydro-1H-imidazo-[4,5-b]pyridin-6-yl)benzamide]
[9]; tested at 30 and 50 μM
  enzyme inhibition at 30 and 50 μM: more than 50%
[3]
  colloid-like particle formation by DLS: did form colloid-like particles by DLS

## CN(C)c1cncc(NC(=O)c2ccc(C=O)cc2O)c1 [‘1889, N-(5-(Dimethylamino)pyridin-3-yl)-4-formyl-2-hydroxybenza-mide]
[3]
  CAC relative to Nsp14 IC50: CAC five-fold higher than its Nsp14 IC50
[4]
  inhibition of MDH: did not inhibit either counter-screening enzyme under any measured condition
[5]
  inhibition of AmpC: did not inhibit either counter-screening enzyme under any measured condition

## Cn1ncc(N)c1-c1cc2ccccc2[nH]1 [‘6066, 5-(1H-Indol-2-yl)-1-methyl-1H-pyrazol-4-amine]
[3]
  colloid-like particle formation by DLS: CACs at relevant concentrations

## N#Cc1c(C(=O)NCc2ccc(O)c([N+](=O)[O-])c2)[nH]c2ccccc12 [‘6943, 3-Cyano-N-(4-hydroxy-3-nitrobenzyl)-1H-indole-2-carboxamide]
[3]
  colloid-like particle formation by DLS: did form colloid-like particles by DLS
[8]
  inhibition of MDH or AmpC: inhibited MDH or AmpC at relevant concentrations
  inhibition of MDH or AmpC with detergent: inhibition was largely eliminated

## C=CC(=O)NC[C@H](OC)C(=O)N1CCC(C2C(=O)Nc3cc(Cl)ccc32)CC1 (stereo partly drawn) [acryl42_10, N-((2S)-3-(4-(6-Chloro-2-oxoindolin-3-yl)piperidin-1-yl)-2-methoxy-3-oxopropyl)acrylamide]
[9]
  IC50: 7 µM
[9]; relative to parent acryl42
  fold more potent than acryl42: 4.5 fold
[7]
  antiviral activity versus cell toxicity: for none of them could we distinguish anti-viral activity from cell toxicity

## Cc1c(C(=O)/C=C/c2ccc(O)c([N+](=O)[O-])c2)c(C#N)c2n1CCC2 [‘4824, (E)-6-(3-(4-Hydroxy-3-nitrophenyl)acryloyl)-5-methyl-2,3-dihydro-1H-pyrrolizine-7-carbonitrile]
[1]
  reversibility of Nsp14 inhibition by jump/rapid dilution: inhibition by ‘4824 is not due to the nitrile electrophile
[10]
  pattern of inhibition versus SAM and RNA: SAM- and RNA-competitive pattern of inhibition
[3]
  colloid-like particle formation by DLS: did not form detectable particles by DLS
[4]
  inhibition of MDH: did inhibit the counter-screening enzymes MDH and AmpC at relevant concentrations
  inhibition of MDH with detergent: inhibition was largely or entirely eliminated
[5]
  inhibition of AmpC: did inhibit the counter-screening enzymes MDH and AmpC at relevant concentrations
  inhibition of AmpC with detergent: inhibition was largely or entirely eliminated
[6]
  inhibition of panel enzymes (>50% criterion): no inhibition greater than 50% for any enzyme in the panel; also recorded: Nsp14-selective

## CCC(=O)NCCC(=O)N1CCC(C2C(=O)Nc3cc(Cl)ccc32)CC1 (centres unmarked) [ZD160–68, N-(3-(4-(6-Chloro-2-oxoindolin-3-yl)piperidin-1-yl)-3-oxopropyl)-propionamide]
[9]
  Nsp14 enzymatic inhibition (in words): inactive; also recorded: no enzymatic inhibition

## C=CC(=O)N(C)c1ccc(C(=O)Nc2ccc(-c3cn4ccsc4n3)cc2)cc1 [acryl41]
[2]
  covalent adduct formation with Nsp14 by mass spectrometry: did not form a measurable adduct by mass spectrometry

## Oc1ccccc1-c1ncnc2[nH]ccc12 [‘0683, 2-(7H-Pyrrolo[2,3-d]pyrimidin-4-yl)phenolv]
[9]; from Nsp14 IC50
  ligand efficiency (LE): 0.42 kcal/heavy atom
[10]
  pattern of inhibition versus SAM and RNA: competitive and presumably reversible inhibitor of both SAM and RNA binding
[4]
  inhibition of MDH: both MDH and AmpC
[5]
  inhibition of AmpC: both MDH and AmpC
[7]
  antiviral activity versus cell toxicity: for none of them could we distinguish anti-viral activity from cell toxicity

## Cc1cc(C(=O)Nc2cccc(N3CCNC3=O)c2C)sc1C=O [‘4975, 5-Formyl-4-methyl-N-(2-methyl-3-(2-oxoimidazolidin-1-yl)-phenyl)thiophene-2-carboxamide]
[7]
  antiviral activity versus cell toxicity: for none of them could we distinguish anti-viral activity from cell toxicity

## Cc1nc2ncc(-c3c[nH]nn3)cc2[nH]1 [‘0222, 2-Methyl-6-(1H-1,2,3-triazol-4-yl)-1H-imidazo[4,5-b]pyridine]
[3]
  colloid-like particle formation by DLS: CACs at relevant concentrations

## CC(C)SCn1cnc2cnn(C)c2c1=O [‘5604, 6-((Isopropylthio)methyl)-1-methyl-1H-pyrazolo[4,3-d]-pyrimidin-7(6H)-One]
[3]
  colloid-like particle formation by DLS: CACs at relevant concentrations
[4]
  inhibition of MDH: inhibited MDH

## C=C(Cl)COC(=O)c1cnc2[nH]ccc2c1 [‘0741, 2-Chloroallyl 1H-pyrrolo[2,3-b]pyridine-5-carboxylate]
[4]
  inhibition of MDH: inhibited MDH
  inhibition of MDH with detergent: this effect was smaller
